Measured values as given in PMC9623233 (Clinical Cancer Research, 2022).

Experiment: Phase I safety and tolerability: adverse events
Assay type: in vivo, human
Summary of the method: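 Open-label 3+3 escalation of intravenous test compound. Each 4-week cycle was four weekly or two biweekly doses; later arms were biweekly with dexamethasone prophylaxis, or every 3 weeks. AEs were graded by NCI CTCAE v4.0, with laboratory tests, pulmonary function (entry FVC >70%, DLCOc >60%), vital signs, ECG and examination. DLT window: two cycles (8 weeks; 6 weeks for 3-weekly dosing).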

[1] = 12 mg/m^2/q2Wk expansion, worst grade G1
[2] = 12 mg/m^2/q2Wk expansion, worst grade G2
[3] = 12 mg/m^2/q2Wk expansion, worst grade G3
[4] = 12 mg/m^2/q2Wk with and without steroid, Total, all grades
[5] = 12 mg/m^2/q2Wk-steroid expansion, worst grade G1
[6] = 12 mg/m^2/q2Wk-steroid expansion, worst grade G2
[7] = 12 mg/m^2/q2Wk-steroid expansion, worst grade G3

**Q.** For `C#CCN(c1ccc(C(=O)N[C@@H](CCC(=O)N[C@H](CCC(=O)O)C(=O)O)C(=O)O)cc1)[C@H]1CCc2cc3nc(CO)[nH]c(=O)c3cc21` [CT900, N-[4-[2-propyn-1-yl[(6S)-4,6,7,8-tetrahydro-2-(hydroxymethyl)-4-oxo-3H-cyclopenta [g]quinazolin-6-yl]amino]benzoyl]-l-gamma-glutamyl-D-glutamic acid], which “Anemia, treatment-related” value [1] is on record?
**A.** 2 (8) n (%)

**Q.** What about the “Aspartate aminotransferase increased, treatment-related” value (“Aspartate aminotransferase increased” below) [1] of the same molecule?
**A.** 3 (12) n (%)

**Q.** And the “Chills, treatment-related” value [1]?
**A.** 2 (8) n (%)

**Q.** What about the “Cough, treatment-related” value [1] of the same molecule?
**A.** 8 (32) n (%)

**Q.** And the “Decreased appetite, treatment-related” value [1]?
**A.** 3 (12) n (%)

**Q.** What about the “Diarrhea, treatment-related” value [1] of the same molecule?
**A.** 4 (16) n (%)

**Q.** What about the “Fatigue, treatment-related” value [1] of the same molecule?
**A.** 12 (48) n (%)

**Q.** What about the “Nausea, treatment-related” value [1] of the same molecule?
**A.** 8 (32) n (%)

**Q.** And the “Pneumonitis, treatment-related” value [1]?
**A.** 0 (0) n (%)

**Q.** And the “Pyrexia, treatment-related” value [1]?
**A.** 3 (12) n (%)

**Q.** What about the “Vomiting, treatment-related” value [1] of the same molecule?
**A.** 4 (16) n (%)

**Q.** And the “Anemia, treatment-related” value [2]?
**A.** 2 (8) n (%)

**Q.** What about the “Aspartate aminotransferase increased” value [2] of the same molecule?
**A.** 1 (4) n (%)

**Q.** And the “Chills, treatment-related” value [2]?
**A.** 1 (4) n (%)

**Q.** What about the “Cough, treatment-related” value [2] of the same molecule?
**A.** 0 (0) n (%)

**Q.** And the “Decreased appetite, treatment-related” value [2]?
**A.** 0 (0) n (%)

**Q.** What about the “Diarrhea, treatment-related” value [2] of the same molecule?
**A.** 1 (4) n (%)

**Q.** And the “Fatigue, treatment-related” value [2]?
**A.** 1 (4) n (%)

**Q.** What about the “Nausea, treatment-related” value [2] of the same molecule?
**A.** 4 (16) n (%)

**Q.** And the “Pneumonitis, treatment-related” value [2]?
**A.** 4 (16) n (%)

**Q.** What about the “Pyrexia, treatment-related” value [2] of the same molecule?
**A.** 0 (0) n (%)

**Q.** And the “Vomiting, treatment-related” value [2]?
**A.** 0 (0) n (%)

**Q.** What about the “Anemia, treatment-related” value [3] of the same molecule?
**A.** 0 (0) n (%)

**Q.** What about the “Aspartate aminotransferase increased” value [3] of the same molecule?
**A.** 0 (0) n (%)

**Q.** And the “Chills, treatment-related” value [3]?
**A.** 0 (0) n (%)

**Q.** And the “Cough, treatment-related” value [3]?
**A.** 0 (0) n (%)

**Q.** What about the “Decreased appetite, treatment-related” value [3] of the same molecule?
**A.** 0 (0) n (%)

**Q.** What about the “Diarrhea, treatment-related” value [3] of the same molecule?
**A.** 1 (4) n (%)

**Q.** What about the “Fatigue, treatment-related” value [3] of the same molecule?
**A.** 0 (0) n (%)

**Q.** What about the “Nausea, treatment-related” value [3] of the same molecule?
**A.** 0 (0) n (%)

**Q.** And the “Pneumonitis, treatment-related” value [3]?
**A.** 0 (0) n (%)

**Q.** And the “Pyrexia, treatment-related” value [3]?
**A.** 0 (0) n (%)

**Q.** And the “Vomiting, treatment-related” value [3]?
**A.** 0 (0) n (%)

**Q.** What about the “Anemia, treatment-related” value [4] of the same molecule?
**A.** 8 (20) n (%)

**Q.** And the “Aspartate aminotransferase increased” value [4]?
**A.** 7 (18) n (%)

**Q.** And the “Chills, treatment-related” value [4]?
**A.** 4 (10) n (%)

**Q.** What about the “Cough, treatment-related” value [4] of the same molecule?
**A.** 9 (23) n (%)

**Q.** And the “Decreased appetite, treatment-related” value [4]?
**A.** 4 (10) n (%)

**Q.** What about the “Diarrhea, treatment-related” value [4] of the same molecule?
**A.** 9 (23) n (%)

**Q.** What about the “Fatigue, treatment-related” value [4] of the same molecule?
**A.** 21 (53) n (%)

**Q.** What about the “Nausea, treatment-related” value [4] of the same molecule?
**A.** 16 (40) n (%)

**Q.** And the “Pneumonitis, treatment-related” value [4]?
**A.** 8 (20) n (%)

**Q.** And the “Pyrexia, treatment-related” value [4]?
**A.** 7 (18) n (%)

**Q.** What about the “Vomiting, treatment-related” value [4] of the same molecule?
**A.** 4 (10) n (%)

**Q.** What about the “Anemia, treatment-related” value [5] of the same molecule?
**A.** 1 (6.7) n (%)

**Q.** What about the “Aspartate aminotransferase increased” value [5] of the same molecule?
**A.** 3 (20) n (%)

**Q.** And the “Chills, treatment-related” value [5]?
**A.** 1 (6.7) n (%)

**Q.** And the “Cough, treatment-related” value [5]?
**A.** 1 (6.7) n (%)

**Q.** And the “Decreased appetite, treatment-related” value [5]?
**A.** 1 (6.7) n (%)

**Q.** And the “Diarrhea, treatment-related” value [5]?
**A.** 2 (13.3) n (%)

**Q.** What about the “Fatigue, treatment-related” value [5] of the same molecule?
**A.** 6 (40) n (%)

**Q.** What about the “Nausea, treatment-related” value [5] of the same molecule?
**A.** 4 (26.7) n (%)

**Q.** And the “Pneumonitis, treatment-related” value [5]?
**A.** 1 (6.7) n (%)

**Q.** What about the “Pyrexia, treatment-related” value [5] of the same molecule?
**A.** 4 (26.7) n (%)

**Q.** What about the “Vomiting, treatment-related” value [5] of the same molecule?
**A.** 0 (0) n (%)

**Q.** What about the “Anemia, treatment-related” value [6] of the same molecule?
**A.** 1 (6.7) n (%)

**Q.** What about the “Aspartate aminotransferase increased” value [6] of the same molecule?
**A.** 0 (0) n (%)

**Q.** And the “Chills, treatment-related” value [6]?
**A.** 0 (0) n (%)

**Q.** And the “Cough, treatment-related” value [6]?
**A.** 0 (0) n (%)

**Q.** And the “Decreased appetite, treatment-related” value [6]?
**A.** 0 (0) n (%)

**Q.** What about the “Diarrhea, treatment-related” value [6] of the same molecule?
**A.** 0 (0) n (%)

**Q.** What about the “Fatigue, treatment-related” value [6] of the same molecule?
**A.** 2 (13.3) n (%)

**Q.** And the “Nausea, treatment-related” value [6]?
**A.** 0 (0) n (%)

**Q.** What about the “Pneumonitis, treatment-related” value [6] of the same molecule?
**A.** 3 (20) n (%)

**Q.** What about the “Pyrexia, treatment-related” value [6] of the same molecule?
**A.** 0 (0) n (%)

**Q.** And the “Vomiting, treatment-related” value [6]?
**A.** 0 (0) n (%)

**Q.** And the “Anemia, treatment-related” value [7]?
**A.** 2 (13.3) n (%)

**Q.** What about the “Aspartate aminotransferase increased” value [7] of the same molecule?
**A.** 0 (0) n (%)

**Q.** And the “Chills, treatment-related” value [7]?
**A.** 0 (0) n (%)

**Q.** What about the “Cough, treatment-related” value [7] of the same molecule?
**A.** 0 (0) n (%)

**Q.** What about the “Decreased appetite, treatment-related” value [7] of the same molecule?
**A.** 0 (0) n (%)

**Q.** What about the “Diarrhea, treatment-related” value [7] of the same molecule?
**A.** 1 (6.7) n (%)

**Q.** And the “Fatigue, treatment-related” value [7]?
**A.** 0 (0) n (%)

**Q.** And the “Nausea, treatment-related” value [7]?
**A.** 0 (0) n (%)

**Q.** What about the “Pneumonitis, treatment-related” value [7] of the same molecule?
**A.** 0 (0) n (%)

**Q.** And the “Pyrexia, treatment-related” value [7]?
**A.** 0 (0) n (%)

**Q.** What about the “Vomiting, treatment-related” value [7] of the same molecule?
**A.** 0 (0) n (%)

**Q.** And the “Drug-related, predominantly low-grade pneumonitis” value (all patients, 10/109)?
**A.** 9%

**Q.** What about the Fatal pneumonitis (during the trial) of the same molecule?
**A.** no cases of fatal pneumonitis

**Q.** What about the “Recommended phase II dose/schedule” value (intravenous) of the same molecule?
**A.** 12 mg/m^2/q2Wk

**Q.** What about the “Drug-related NCI CTCAE ≥grade 3 events” value (qWk schedule 1-6 mg/m^2, 21 patients: anemia, cellulitis, pneumonitis) of the same molecule?
**A.** three
